Measured values reported in paper PMC6863163 (Journal of neuro-oncology, 2019).
Where “and” joins values, the source holds several entries; their conditions need not be identical. Equal values may be shown once. Read-outs that look alike come from different tables or passages of the source. Values belong to the compound of their own block, whether it stands above or below them.

Columns and labels:
GBM cell proliferation = settings: 7 days before surgery, 4 matched samples; ref Taylor et al. 34; cited from earlier work
[1] = system: recurrent Rb-positive GBM; settings: 22 patients, 125 mg/day, 21-days-on, 7-days-off; cited from earlier work
[2] = format: in vitro ADME, human
Procedure, shortened: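 Plasma and tumor homogenate came from patients dosed at ribociclib 600 mg/day for 8–21 days. Samples were collected 4–8 h after the last pre-surgical dose. Fraction unbound was determined by equilibrium dialysis across a 5-kDa cutoff regenerated cellulose membrane.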

recurrent GBM [3] = experiment: Disease progression; format: in vivo, human; settings: for PFS from start of Ribociclib: 600 mg/day, 21-days-on, 7-days-off after surgery; for OS from second surgery: other regimens off-study after progression
Procedure, shortened: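 Patients with Rb-positive recurrent tumors continued oral ribociclib, 600 mg/day, 21 days on and 7 days off per 28-day cycle, until progression or unacceptable toxicity. Follow-up MRI, including perfusion and diffusion-weighted images, was done after every two cycles. Progression was judged by the Response Assessment in Neuro-Oncology (RANO) criteria.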

Rb phosphorylation [4] = settings: cultured cells, in vitro; cited from earlier work
RbS807/811 = experiment: Immunohistochemistry for phospho-Rb in paired tumor specimens; format: in vivo, human
[5] = format: in vivo, human
Procedure, shortened: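 Patients took oral ribociclib, 600 mg/day, for 8–21 days, with the last dose 4–8 h before surgery. Baseline blood was drawn before treatment and again within 1 h before surgery, then split into plasma and buffy coat. CSF was collected during surgery when feasible. Tumor core and infiltrating regions were located by stealth MRI and frozen. Total drug was measured by validated LC–MS/MS. Unbound drug equals fraction unbound × total.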

cell growth = settings: suppression of cell growth in vitro; no reference given; cited from earlier work
[6] = cited from earlier work
Rb phosphorylation [7] = settings: 900 mg/day for 5 days before surgery, 12 patients; ref Tien et al. 37; cited from earlier work
cell proliferation = settings: 900 mg/day for 5 days before surgery, 12 patients; ref Tien et al. 37; cited from earlier work
[8] = Safety monitoring, adverse events graded by NCI CTCAE version 4.0; format: in vivo, human; settings: for Cough / Creatinine increased / Edema, limbs / Gait disturbance / Generalized muscle weakness / Hyperglycemia / Musculoskeletal and connective tissue disorder—other: muscle pain / Nausea / Peripheral sensory neuropathy / Psychosis / Insomnia: count, prior to surgery and during treatment phase
Procedure, shortened: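 Participants with recurrent GBM took oral ribociclib, 600 mg once daily, for 8–21 days before resection. Rb-positive cases then continued on 21 days on and 7 days off per 28-day cycle. Throughout treatment, staff monitored complete blood counts, blood chemistry, 12-lead ECG, vital signs, Karnofsky status and physical exam. Adverse events were graded by NCI CTCAE v4.0 and assessed for expectedness and drug attribution.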

recurrent GBM [9] = settings: three of 17 patients with recurrent GBM; 150 mg or 200 mg twice daily; cited from earlier work
[10] = enhancing tumor, subject RIBO-001, mean of specimens
[11] = enhancing tumor, subject RIBO-003, mean of specimens
[12] = mean across all specimens, 600 mg QD 8–21 days
[13] = mean ± SD, all tumor specimens of three subjects
[14] = mean ± SD, assuming tumor tissue density of 1.04 g/mL
[15] = non-enhancing tumor, subject RIBO-001, mean of specimens
[16] = tumor core, subject RIBO-002, mean of specimens
[17] = tumor core, subject RIBO-003, mean of specimens

Compound: CC(=O)c1c(C)c2cnc(Nc3ccc(N4CCNCC4)cn3)nc2n(C2CCCC2)c1=O [palbociclib]
Change in GBM cell proliferation by Ki-67 IHC (GBM cell proliferation): did not produce significant changes
Tumor drug concentrations vs pharmacologically active level (GBM cell proliferation): exceeded those felt to be pharmacologically active
Median PFS [1]: 5.1 weeks
OS [1]: 15.4 weeks

Fraction unbound ([2]; enhancing tumor specimens, subject RIBO-001): 3.9%
Fraction unbound ([2]; enhancing tumor specimens, subject RIBO-002): 6.4% and 5.8% and 5.4%
Fraction unbound ([2]; enhancing tumor specimens, subject RIBO-003): 4.1% and 4.3%
Fraction unbound ([2]; human, plasma, Fraction unbound, subject RIBO-001): 0.102
Fraction unbound ([2]; human, plasma, Fraction unbound, subject RIBO-002): 0.119
Fraction unbound ([2]; human, plasma, Fraction unbound, subject RIBO-003): 0.09
Fraction unbound ([2]; non-enhancing tumor specimens, subject RIBO-001): 4.2%
Fraction unbound ([2]; tumor core specimens, subject RIBO-003): 6.3%
Mean unbound ribociclib concentration in CSF ([5]; 600 mg QD 8–21 days, one CSF sample): 0.632 µM and 0.63 µM
Ribociclib CSF concentration relative to the IC50 for inhibition of CDK4/6 ([5]; CSF): > fivefold
Total ribociclib (CSF ribociclib concentration) ([5]; CSF collected during surgery, subject RIBO-003, 600 mg QD, 14 days): 0.63 µM
Total drug tumor (mean concentration) [5, 10]: 17.97 nmol/g
Unbound drug tumor (mean concentration) [5, 10]: 0.79 nmol/g
Total drug tumor (mean concentration) ([5]; enhancing tumor, subject RIBO-002, mean of specimens): 24.73 nmol/g
Total drug tumor (mean concentration) [5, 11]: 29.99 nmol/g
Unbound drug tumor (mean concentration) [5, 11]: 1.29 nmol/g
Kp ([5]; human, CSF / unbound plasma, oral, 600 mg/day, CSF/unbound plasma concentration ratio, one patient, 0.63/0.49): 1.29
Mean unbound ribociclib concentration in MRI-enhancing tumor [5, 12]: 1.242 nmol/g
Mean unbound ribociclib concentration in MRI-non-enhancing tumor [5, 12]: 0.484 nmol/g and 0.48 nmol/g
Mean unbound ribociclib concentration in tumor core [5, 12]: 1.526 nmol/g
Mean concentration of unbound ribociclib in MRI-enhancing tumor or core ([5]; mean across all subjects, reported herein, 600 mg/day): 1.33 nmol/g
Mean unbound ribociclib concentration in plasma ([5]; mean across participants, 600 mg QD 8–21 days): 0.337 µM
Tumor tissue concentration of total ribociclib [5, 13]: 23.42 ± 10.79 nmol/g
Tumor tissue concentration of unbound ribociclib [5, 13]: 1.24 ± 0.64 nmol/g
Tumor tissue concentration of total ribociclib [5, 14]: 24.36 ± 11.22 µM
Unbound ribociclib intra-tumor drug concentration [5, 14]: 1.29 ± 0.67 µM
Unbound concentration in non-enhancing tumor relative to the IC50 for inhibition of CDK4/6 ([5]; non-enhancing tumor): > fivefold
Total drug tumor (mean concentration) [5, 15]: 8.86 nmol/g
Unbound drug tumor (mean concentration) [5, 15]: 0.48 nmol/g
Total ribociclib ([5]; plasma, day of surgery, subject RIBO-001, 600 mg QD, 8 days before surgery): 3.65 µM
Total ribociclib ([5]; plasma, day of surgery, subject RIBO-002, 600 mg QD, 12 days before surgery): 1.26 µM
Total ribociclib ([5]; plasma, day of surgery, subject RIBO-003, 600 mg QD, 14 days before surgery): 5.44 µM
Total ribociclib ([5]; tumor core specimen, subject RIBO-001, 600 mg QD, 8 days, 4–8 h after last dose): 16.30 nmol/g
Total drug tumor (mean concentration) ([5]; tumor core, subject RIBO-001): 16.30 nmol/g
Unbound drug tumor (mean concentration) ([5]; tumor core, subject RIBO-001): 0.82 nmol/g
Total drug tumor (mean concentration) [5, 16]: 33.03 nmol/g
Unbound drug tumor (mean concentration) [5, 16]: 2.11 nmol/g
Total drug tumor (mean concentration) [5, 17]: 21.65 nmol/g
Unbound drug tumor (mean concentration) [5, 17]: 1.30 nmol/g
Compound: CN(C)C(=O)c1cc2cnc(Nc3ccc(N4CCNCC4)cn3)nc2n1C1CCCC1 [ribociclib]
Disease progression (recurrent GBM [3]; all three participants, ribociclib monotherapy): all experienced early disease progression
PFS from start of Ribociclib (recurrent GBM [3]; participant 001): 2 months
OS from second surgery (recurrent GBM [3]; participant 001): 10 months
PFS from start of Ribociclib (recurrent GBM [3]; participant 002): 5 months
OS from second surgery (recurrent GBM [3]; participant 002): 19 months
PFS from start of Ribociclib (recurrent GBM [3]; participant 003): 2 months
OS from second surgery (recurrent GBM [3]; participant 003): 12 months
Ribociclib (total drug) sufficient to suppress Rb phosphorylation (Rb phosphorylation [4]): 200 nM
Inhibition of tumor tissue CDK4/6 activity (phospho-Rb IHC) or cell proliferation (Ki-67 IHC) (RbS807/811; 600 mg/day monotherapy, archived vs post-ribociclib tumor tissue): did not consistently inhibit
Proportion of phospho-Rb-positive tumor cells and phospho-Rb histoscores, ribociclib-treated vs. baseline tumors (RbS807/811; 8–21 days of ribociclib 600 mg/day, three subjects, Fig. S1A): Two of the three subjects showed a decrease
GI50 (cell growth): 276 nM
Mean unbound ribociclib fraction in plasma ([6]; CV = 17.6%): 12.7%
Mean unbound ribociclib fraction in tumor tissues ([6]; CV = 23%): 4.6%
Change in Rb phosphorylation, archived vs post-ribociclib tumor (Rb phosphorylation [7]): significant decrease
Change in cell proliferation, archived vs post-ribociclib tumor (cell proliferation): significant decrease
Grade of all observed adverse events ([8]; CTCAE v4.0, three participants, 600 mg/day): ≤ 2 grade
Cough ([8]; Grade 1): 1
Creatinine increased ([8]; Grade 1): 0
Edema, limbs ([8]; Grade 1): 1
Gait disturbance ([8]; Grade 1): 0
Generalized muscle weakness ([8]; Grade 1): 0
Hyperglycemia ([8]; Grade 1): 0
Musculoskeletal and connective tissue disorder—other: muscle pain ([8]; Grade 1): 1
Nausea ([8]; Grade 1): 1
Peripheral sensory neuropathy ([8]; Grade 1): 1
Psychosis ([8]; Grade 1): 1
Creatinine increased ([8]; Grade 2): 1
Edema, limbs ([8]; Grade 2): 0
Gait disturbance ([8]; Grade 2): 1
Generalized muscle weakness ([8]; Grade 2): 1
Hyperglycemia ([8]; Grade 2): 1
Insomnia ([8]; Grade 2): 1
Musculoskeletal and connective tissue disorder—other: muscle pain ([8]; Grade 2): 0
Nausea ([8]; Grade 2): 0
Peripheral sensory neuropathy ([8]; Grade 2): 0
Cough ([8]; Total): 1
Creatinine increased ([8]; Total): 1
Edema, limbs ([8]; Total): 1
Gait disturbance ([8]; Total): 1
Generalized muscle weakness ([8]; Total): 1
Hyperglycemia ([8]; Total): 1
Insomnia ([8]; Total): 1
Musculoskeletal and connective tissue disorder—other: muscle pain ([8]; Total): 1
Nausea ([8]; Total): 1
Peripheral sensory neuropathy ([8]; Total): 1
Psychosis ([8]; Total): 1
Serious adverse events ([8]; three participants, 600 mg/day): No participants experienced serious adverse events
Withdrawal from the study due to adverse events ([8]; three participants, 600 mg/day): No participants withdrew

Compound: CCN1CCN(Cc2ccc(Nc3ncc(F)c(-c4cc(F)c5nc(C)n(C(C)C)c5c4)n3)nc2)CC1 [abemaciclib]
Best response: duration of stable disease (recurrent GBM [9]): ≥ 24 weeks
